Among the data in ChEMBL document CHEMBL1137689, “Amines and oximes derived from deoxybenzoins as Helicobacter pylori urease inhibitors” (Eur J Med Chem, 2009) are inhibition and IC50 values, retold here.

Calls of active or inactive are those of the source. The calls are words filed in the database; no cut-off is given here.

Assay [1] concerns the target Urease subunit alpha/Urease subunit beta (Helicobacter pylori (strain ATCC 700392 / 26695) (Campylobacterpylori)) (UniProt P69996+P14916). Description: Inhibition of Helicobacter pylori ATCC 43504 urease assessed as ammonia production at 400 ug/mL by indophenol method. An outline of the steps:
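Crude urease prepared from H. pylori ATCC 43504 grown 24 h at 37 °C in brucella broth with 10% heat-inactivated horse serum, microaerobic (5% O2, 10% CO2, 85% N2). Cells washed in PBS pH 7.4, stored -80 °C; urease in equal-volume glycerol kept at 4 °C. Enzyme (4U) preincubated with compound 3 h at room temperature; ammonia production read by indophenol method; percent inhibition.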

Assay [2] concerns the target Urease subunit alpha/Urease subunit beta (Helicobacter pylori (strain ATCC 700392 / 26695) (Campylobacterpylori), UniProt P69996). Description: Inhibition of Helicobacter pylori ATCC 43504 urease assessed as ammonia production by indophenol method. The gist of the method: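 Crude urease from H. pylori cells, grown 24 h at 37 °C microaerobically (5% O2, 10% CO2, 85% N2) in brucella broth with 10% heat-inactivated horse serum. Cells were washed in PBS pH 7.4 and stored at -80 °C; the extract was kept 1:1 in glycerol at 4 °C. Enzyme (4U) was preincubated with compound 3 h at room temperature. Percent inhibition was screened at 400 µg/mL; IC50 also determined.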

Urease subunit alpha/Urease subunit beta (Helicobacter pylori (strain ATCC 700392 / 26695) (Campylobacterpylori)), sequence (P14916 whole entry, looked up): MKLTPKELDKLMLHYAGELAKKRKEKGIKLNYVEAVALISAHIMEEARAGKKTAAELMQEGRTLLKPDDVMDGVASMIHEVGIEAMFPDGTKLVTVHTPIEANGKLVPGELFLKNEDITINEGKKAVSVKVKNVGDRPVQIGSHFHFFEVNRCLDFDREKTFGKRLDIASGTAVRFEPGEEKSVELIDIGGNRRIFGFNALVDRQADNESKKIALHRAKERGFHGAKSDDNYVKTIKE
Urease subunit alpha/Urease subunit beta (Helicobacter pylori (strain ATCC 700392 / 26695) (Campylobacterpylori)), sequence (P69996 whole entry, looked up): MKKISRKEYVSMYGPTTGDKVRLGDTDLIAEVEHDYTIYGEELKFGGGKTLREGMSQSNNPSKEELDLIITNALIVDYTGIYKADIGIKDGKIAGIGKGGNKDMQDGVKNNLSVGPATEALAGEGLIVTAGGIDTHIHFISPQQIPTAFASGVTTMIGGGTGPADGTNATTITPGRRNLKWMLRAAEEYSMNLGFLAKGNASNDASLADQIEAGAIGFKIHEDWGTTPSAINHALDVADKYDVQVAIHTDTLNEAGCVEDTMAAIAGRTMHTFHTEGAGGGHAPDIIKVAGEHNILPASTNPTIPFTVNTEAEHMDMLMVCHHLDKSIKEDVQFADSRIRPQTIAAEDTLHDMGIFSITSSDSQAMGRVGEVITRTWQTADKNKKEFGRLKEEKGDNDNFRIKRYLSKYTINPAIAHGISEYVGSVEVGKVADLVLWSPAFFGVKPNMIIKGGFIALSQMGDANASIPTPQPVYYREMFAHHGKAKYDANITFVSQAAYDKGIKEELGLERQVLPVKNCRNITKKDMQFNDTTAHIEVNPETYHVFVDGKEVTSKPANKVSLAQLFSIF
Urease subunit alpha/Urease subunit beta, sequence (P69996 whole entry): as the sequence (P69996 whole entry, looked up) above
Urease subunit alpha/Urease subunit beta, sequence (P14916 whole entry, further chain): as the sequence (P14916 whole entry, looked up) above

As to `O=C(Cc1ccc(O)cc1)c1c(O)cc(O)cc1O`, in assay [1], the inhibition result was “inactive”.
The same measure, in the same setting: next, `COc1cc(O)c(/C(Cc2ccc(OO)cc2)=N/O)c(OC)c1`: 15%.
Still for that read-out and setting: next, `O=C(Cc1ccc([N+](=O)[O-])cc1)c1ccc(O)cc1O`: “inactive”.
In the case of `COc1ccc(CC(=O)c2ccc(OC)c(OC)c2OC)cc1`, the inhibition entry in assay [1] was “inactive”.
As to `COc1ccc(C/C(=N\O)c2ccc(O)cc2O)cc1`, the inhibition in assay [1] stood at 36%.
Regarding `O/N=C(\Cc1ccc(O)cc1)c1c(O)cc(O)cc1O`, the inhibition in assay [1] came to 13%.
`NC(Cc1ccc(O)cc1)c1ccc(O)c(O)c1O` (stereo unspecified): the inhibition in assay [1] is 97.3%. The IC50 in assay [2] amounted to 47 µM.
As for `COc1ccc(CC(=N)c2ccc(OC)c(OC)c2OC)cc1`, the inhibition in assay [1] was 11%.
Still for that read-out and setting: next, `COc1cc(O)c(C(N)Cc2ccc(OO)cc2)c(OC)c1` (stereo unspecified): “inactive”; `O/N=C(\Cc1ccc(F)cc1)c1ccc(O)c(O)c1O`: 55%; `NC(Cc1ccc(F)cc1)c1ccc(O)c(O)c1O` (stereo unspecified): 80%.
For the compound `O=C(Cc1ccc(F)cc1)c1ccc(O)c(O)c1O`, in assay [1], the inhibition is 44%.
With `O/N=C(/Cc1ccc(F)cc1)c1ccc(O)cc1O`, in assay [1], the inhibition turned out to be 23%.
The same measure, in the same setting: next, `O=[N+]([O-])c1ccc(C/C(=N/O)c2ccc(O)cc2O)cc1`: “inactive”; `NC(Cc1ccc([N+](=O)[O-])cc1)c1ccc(O)cc1O` (stereo unspecified): “inactive”; `NC(Cc1ccc(F)cc1)c1ccc(O)cc1O` (stereo unspecified): 48%.
On the same count and under the same terms, next, `COc1cc(O)c(C(=O)Cc2ccc(OO)cc2)c(OC)c1`: “inactive”; `O/N=C(/Cc1ccc(O)cc1)c1ccc(O)c(O)c1O`: 73%; `COc1ccc(CC(N)c2ccc(O)cc2O)cc1` (stereo unspecified): 73%.
On the same count and under the same terms, next, `COc1c(O)cc(O)c(/C(Cc2ccc(O)cc2)=N/O)c1O`: 38%; `O/N=C(\Cc1ccc(O)cc1)c1ccc(O)c(O)c1`: 62%; `COc1ccc(C/C(=N/O)c2ccc(OC)c(OC)c2OC)cc1`: “inactive”.
Take `NC(Cc1ccc(O)cc1)c1c(O)cc(O)cc1O` (stereo unspecified): the inhibition in assay [1] turned out to be 28%.
Same read-out and setting: next, `O=C(Cc1ccc(F)cc1)c1ccc(O)cc1O`: 16%.
Regarding `CC(=O)NO` [ACETOHYDROXAMIC ACID], in assay [2], the IC50 worked out at 11 µM.
